PMC5224916 (Journal of controlled release : official journal of the …, 2016)

What was measured:
[1] = tested on: Caco2, MCF7, and MDA-MB-231 cells; assay: In vitro cellular uptake assays; type: cell-based, human; details: 2 h incubation
Procedure, shortened: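 Caco2, MCF7 and MDA-MB-231 cells were incubated 2 h with free DiD or DiD-loaded plain or Fc-targeted nanoparticles, then fixed in 4% formalin in PBS. Membranes were labelled with a lipophilic dye and nuclei counterstained with DAPI; cells were examined by fluorescence microscopy. For competition, cells were pretreated 30 min with IgG Fc fragments.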

[2] = tested on: intestinal epithelium (duodenum villi); assay: In vivo intestinal uptake of nanoparticles; design: species or system CD-1 mice and nude mice; details: 0.5 mg/kg oral gavage, 2 h, CD-1 and nude mice
Caco2 cell monolayers = assay: Caco2 cell monolayer permeability assay; type: in vitro ADME, human; details: apical to basolateral, 5 µg/mL, 120 min, 37°C, HPLC
Procedure, shortened: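 Caco2 cells grown on polycarbonate Transwell inserts, with monolayer integrity followed by TEER. Free or nanoparticle-formulated test compound (5 µg/mL) added apically; apical-to-basolateral transport tracked over 120 min by HPLC. Papp = (∂Q/∂t)/(A×C₀). For competition, cells were pretreated 30 min with IgG Fc fragments; transported Fc was quantified by human IgG Fc ELISA. Means ± SEM, at least three independent experiments.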

MCF7 cells = assay: Cell cycle distribution assay; type: cell-based, human; details: MCF7, 24 h, tested 0, 20, 50, 100 ng/mL
MDA-MB-231 cells = assay: Cell cycle distribution assay; type: cell-based, human; details: MDA-MB-231, 24 h, tested 0, 20, 50, 100 ng/mL
MDM2 = MDM2 (Homo sapiens, UniProt Q00987); assay: Western blotting of MDM2, p53 and p21 in breast cancer cells; type: cell-based; details: 20 ng/mL, 24 h, MCF7 and MDA-MB-231 cells
[3] = Plasma pharmacokinetics after oral administration; type: in vivo; details: 160 mg/kg oral, female CD-1 mice
Procedure, shortened: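 Female CD-1 mice were randomised into three groups and given a single oral dose of 160 mg/kg: free compound in PEG400:ethanol:saline (57.1:14.3:28.6), plain nanoparticles or Fc-targeted nanoparticles.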

[4] = tested on: MDA-MB-231 orthotopic tumors; assay: MDA-MB-231 orthotopic tumor model, in vivo efficacy; design: species or system nude mice; details: 160 mg/kg/day oral
Procedure, shortened: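 Female athymic nu/nu mice, 4–6 weeks, received 1×10⁶ MDA-MB-231 cells in the second thoracic mammary fat pad under anaesthesia. After 2 weeks, mice were split into groups of 10. Dosing was by oral gavage, 5 days/week for 24 days: free compound in PEG400:ethanol:saline (57.1:14.3:28.6) or nanoparticles at 160 mg/kg/day, Fc-targeted form at 80 or 160 mg/kg/day; controls got vehicle. Mice with lung metastasis were counted at the end.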

Chain of MDM2 (Q00987 whole entry): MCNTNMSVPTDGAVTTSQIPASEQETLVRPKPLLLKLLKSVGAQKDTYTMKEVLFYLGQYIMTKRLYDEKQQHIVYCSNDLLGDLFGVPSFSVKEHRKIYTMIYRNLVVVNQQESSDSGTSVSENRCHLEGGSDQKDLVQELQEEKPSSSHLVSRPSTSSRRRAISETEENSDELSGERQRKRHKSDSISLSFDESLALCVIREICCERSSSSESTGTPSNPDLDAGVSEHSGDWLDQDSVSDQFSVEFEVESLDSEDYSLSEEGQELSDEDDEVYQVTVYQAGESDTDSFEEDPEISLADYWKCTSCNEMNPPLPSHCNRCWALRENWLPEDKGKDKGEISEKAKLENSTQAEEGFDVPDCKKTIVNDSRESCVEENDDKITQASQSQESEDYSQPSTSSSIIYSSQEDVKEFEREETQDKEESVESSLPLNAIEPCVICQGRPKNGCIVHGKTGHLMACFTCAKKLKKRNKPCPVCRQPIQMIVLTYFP

Compound | Cellular uptake of DiD (fluorescence microscopy) [1] | DiD fluorescence in the villi of the duodenum [2] | Apparent permeability coefficient (Papp) (Caco2 cell monolayers) | Concentration at which G2/M phase cell cycle arrest starts to be induced (MCF7 cells) | Concentration at which G2/M phase cell cycle arrest starts to be induced (MDA-MB-231 cells) | Effect on MDM2, p53 and p21 expression (MDM2) | Cmax (peak plasma concentration of SP141) [3] | Inhibition of MDA-MB-231 tumor growth ([4]; 5 days/week, Day 24) | Incidence of lung metastasis (mice with metastatic lesions in the lungs) ([4]; 24 days, 10 mice/group)
CCCCCCCCCCCCCCCCCCN1C(=CC=CC=CC2=[N+](CCCCCCCCCCCCCCCCCC)c3ccccc3C2(C)C)C(C)(C)c2ccccc21.[O-][Cl+3]([O-])([O-])[O-] [DiD, 1,1'-dioctadecyl-3,3,3',3'-tetramethylindodicarbocyanine perchlorate] | unable to diffuse into the cells | not observed | – | – | – | – | – | – | –
COc1ccc2[nH]c3c(-c4cccc5ccccc45)nccc3c2c1 [SP141] | – | – | 70 ×10⁻⁶ cm/s | 100 ng/mL | 100 ng/mL | did not show significant effects | 4300 ng/mL | 51% | 4/10
